Assay results of several laboratories.
Lines come from different studies, so protocols differ. pEC50, pIC50: −log10 of the molar value.
Effect on: cell growth or viability

| Structure (SMILES) | cell line | technique | time | setting | endpoint | result |
| --- | --- | --- | --- | --- | --- | --- |
| C=C(F)C(=O)N1CCN(c2nc(OC[C@@H]3CCCN3C)nc3c2CCN(c2cccc4cccc(Cl)c24)C3)C[C@@H]1CC#N | NCI-H23 | ATP luminescence |  | 3D culture | pIC50 | 7.95 |
| O=C(O)c1ccccc1Nc1cccc(C(F)(F)F)c1 | NCI-H23 | SRB | 48 h |  | GI50 | > 30 µM |
| C=CC(=O)N1CCN(c2nc(=O)n(-c3c(C)ccnc3C(C)C)c3nc(-c4c(O)cccc4F)c(F)cc23)[C@@H](C)C1 | NCI-H1573 | ATP luminescence |  |  | pIC50 | < 5.00 |
| CO[C@]12C[C@@H](COC(=O)c3cncc(Br)c3)CN(C)[C@@H]1Cc1cn(C)c3cccc2c13 | C6661 | MTT | 48 h |  | pIC50 | 4.08 |
| Cc1c(C(=O)O)ccc2c3n(nc12)[C@@H]1[C@H](C3)N(CC2CC2)[C@@]2(C(=O)Nc3cc(Cl)ccc32)[C@H]1c1cccc(Cl)c1F | Rh18 | resazurin |  |  | GI50 | 0.005 µM |
| C=CC(=O)c1cccnc1Nc1cccc(C(F)(F)F)c1 | NCI-H23 | SRB | 48 h |  | GI50 | 14.2 µM |
| COc1cc2nc(N3CCN(C(=O)C4COc5ccccc5O4)CC3)nc(N)c2cc1OC (stereo not drawn) | C6661 | MTT | 48 h |  | pIC50 | 4.27 |
| Cc1noc2c1-c1ccccc1C(c1ccc(Cl)cc1)=N[C@H]2CC(N)=O | KG-1 | ATP luminescence | 72 h |  | pIC50 | 6.28 |
| C=CC(=O)NC1CCN(c2ncc3ncnc(Nc4ccc(Oc5ccc6c(c5)ncn6C)c(C)c4)c3n2)CC1 | SW1573 |  |  |  | pEC50 | 7.10 |
